ChEMBL document CHEMBL3627671, “Novel derivatives of nitro-substituted salicylic acids: Synthesis, antimicrobial activity and cytotoxicity” (Bioorg Med Chem, 2015)
In brackets after ≈: the same amount, converted by molar mass.

Key:
[1] = tested on: Mycobacterium tuberculosis; assay: Antimycobacterial activity against Mycobacterium tuberculosis H37Rv 331/88 after 14 days; type: functional; conditions: H37Rv 331/88, 336 h
[2] = tested on: Mycobacterium tuberculosis; assay: Antimycobacterial activity against Mycobacterium tuberculosis H37Rv 331/88 after 21 days; type: functional; conditions: H37Rv 331/88, 504 h
Mycobacterium avium [3] = assay: Antimycobacterial activity against Mycobacterium avium 330/80 after 14 days; type: functional; conditions: 330/80, 336 h
Mycobacterium avium [4] = assay: Antimycobacterial activity against Mycobacterium avium 330/80 after 21 days; type: functional; conditions: 330/80, 504 h
Mycobacterium kansasii [5] = assay: Antimycobacterial activity against Mycobacterium kansasii 235/80 after 7 days; type: functional; conditions: 235/80, 168 h
How it was run: (§1)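 Šula's semisynthetic medium micromethod at 37 °C, read after 7, 14 and 21 days. The 1.0 McFarland suspension was diluted 10^-4. MIC determined. 6509/96 is a clinical isolate.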

Mycobacterium kansasii [6] = assay: Antimycobacterial activity against Mycobacterium kansasii 235/80 after 14 days; type: functional; conditions: 235/80, 336 h; how it was run: as §1
Mycobacterium kansasii [7] = assay: Antimycobacterial activity against Mycobacterium kansasii 235/80 after 21 days; type: functional; conditions: 235/80, 504 h; how it was run: as §1
Mycobacterium kansasii [8] = assay: Antimycobacterial activity against Mycobacterium kansasii 6509/96 after 7 days; type: functional; conditions: 6509/96, 168 h; how it was run: as §1
Mycobacterium kansasii [9] = assay: Antimycobacterial activity against Mycobacterium kansasii 6509/96 after 14 days; type: functional; conditions: 6509/96, 336 h; how it was run: as §1
Mycobacterium kansasii [10] = assay: Antimycobacterial activity against Mycobacterium kansasii 6509/96 after 21 days; type: functional; conditions: 6509/96, 504 h; how it was run: as §1
Staphylococcus aureus [11] = assay: Antibacterial activity against Staphylococcus aureus CCM 4516/08 after 24 hrs by microdilution broth method; type: functional; conditions: CCM 4516/08, 24 h
Staphylococcus aureus [12] = assay: Antibacterial activity against Staphylococcus aureus CCM 4516/08 after 48 hrs by microdilution broth method; type: functional; conditions: CCM 4516/08, 48 h
Staphylococcus aureus [13] = assay: Antibacterial activity against methicillin-resistant Staphylococcus aureus H 5996/08 after 24 hrs by microdilution broth method; type: functional; conditions: H 5996/08, 24 h
Staphylococcus aureus [14] = assay: Antibacterial activity against methicillin-resistant Staphylococcus aureus H 5996/08 after 48 hrs by microdilution broth method; type: functional; conditions: H 5996/08, 48 h
[15] = tested on: Staphylococcus epidermidis; assay: Antibacterial activity against Staphylococcus epidermidis H 6966/08 after 24 hrs by microdilution broth method; type: functional; conditions: H 6966/08, 24 h
How it was run: (§2)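 Mueller-Hinton broth microdilution (modified M07-A07), pH 7.4 (±0.2). Compounds dissolved in DMSO, tested at final 500 to 0.49 µmol/L. Inoculum in sterile water matched to 0.5 McFarland. Incubated in the dark, humid atmosphere, 35 °C, read at 24 and 48 h visually and at 540 nm. MIC taken as ≥95% growth reduction (IC95) versus control.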

[16] = tested on: Staphylococcus epidermidis; assay: Antibacterial activity against Staphylococcus epidermidis H 6966/08 after 48 hrs by microdilution broth method; type: functional; conditions: H 6966/08, 48 h; how it was run: as §2
Enterococcus sp. [17] = assay: Antibacterial activity against Enterococcus sp. J 14365/08 after 24 hrs by microdilution broth method; type: functional; conditions: J 14365/08, 24 h; how it was run: as §2
Enterococcus sp. [18] = assay: Antibacterial activity against Enterococcus sp. J 14365/08 after 48 hrs by microdilution broth method; type: functional; conditions: J 14365/08, 48 h; how it was run: as §2
Escherichia coli [19] = assay: Antibacterial activity against Escherichia coli CCM4517 after 24 hrs by microdilution broth method; type: functional; conditions: CCM4517, 24 h; how it was run: as §2
Escherichia coli [20] = assay: Antibacterial activity against Escherichia coli CCM4517 after 48 hrs by microdilution broth method; type: functional; conditions: CCM4517, 48 h; how it was run: as §2
Klebsiella pneumoniae [21] = assay: Antibacterial activity against Klebsiella pneumoniae D 11750/08 after 24 hrs by microdilution broth method; type: functional; conditions: D 11750/08, 24 h; how it was run: as §2
Klebsiella pneumoniae [22] = assay: Antibacterial activity against Klebsiella pneumoniae D 11750/08 after 48 hrs by microdilution broth method; type: functional; conditions: D 11750/08, 48 h; how it was run: as §2
Klebsiella pneumoniae [23] = assay: Antibacterial activity against ESBL-positive Klebsiella pneumoniae J 14368/08 after 24 hrs by microdilution broth method; type: functional; conditions: J 14368/08, 24 h; how it was run: as §2
Klebsiella pneumoniae [24] = assay: Antibacterial activity against ESBL-positive Klebsiella pneumoniae J 14368/08 after 48 hrs by microdilution broth method; type: functional; conditions: J 14368/08, 48 h; how it was run: as §2
Pseudomonas aeruginosa [25] = assay: Antibacterial activity against Pseudomonas aeruginosa CCM 1961 after 24 hrs by microdilution broth method; type: functional; conditions: CCM 1961, 24 h; how it was run: as §2
Pseudomonas aeruginosa [26] = assay: Antibacterial activity against Pseudomonas aeruginosa CCM 1961 after 48 hrs by microdilution broth method; type: functional; conditions: CCM 1961, 48 h; how it was run: as §2
Candida albicans [27] = assay: Antifungal activity against Candida albicans ATCC 44859 after 24 hrs by microdilution broth method; type: functional; conditions: ATCC 44859, 24 h
How it was run: (§3)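 CLSI M27-A3 broth microdilution in RPMI 1640 with glutamine, buffered to pH 7.0 with MOPS; DMSO diluent. Yeast inoculum 5 × 10^3 ± 0.2 CFU/mL. Moulds grown on Sabouraud agar 3–10 days before spore harvest, final inoculum 0.5-5 × 10^4 CFU/mL, checked in a Bürker chamber. Incubated dark, humid, 35 °C, read at 24 and 48 h visually and at 540 nm. MIC taken as ≥80% (yeasts) or ≥50% (filamentous) growth reduction versus control.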

Candida albicans [28] = assay: Antifungal activity against Candida albicans ATCC 44859 after 48 hrs by microdilution broth method; type: functional; conditions: ATCC 44859, 48 h; how it was run: as §3
Candida tropicalis [29] = assay: Antifungal activity against Candida tropicalis 156 after 24 hrs by microdilution broth method; type: functional; conditions: Candida tropicalis, 156, 24 h; how it was run: as §3
Candida tropicalis [30] = assay: Antifungal activity against Candida tropicalis 156 after 48 hrs by microdilution broth method; type: functional; conditions: Candida tropicalis, 156, 48 h; how it was run: as §3
Pichia kudriavzevii [31] = assay: Antifungal activity against Candida krusei E28 after 24 hrs by microdilution broth method; type: functional; conditions: E28, 24 h; how it was run: as §3
Pichia kudriavzevii [32] = assay: Antifungal activity against Candida krusei E28 after 48 hrs by microdilution broth method; type: functional; conditions: E28, 48 h; how it was run: as §3
Nakaseomyces glabratus [33] = assay: Antifungal activity against Candida glabrata 20/I after 24 hrs by microdilution broth method; type: functional; how it was run: as §3
Nakaseomyces glabratus [34] = assay: Antifungal activity against Candida glabrata 20/I after 48 hrs by microdilution broth method; type: functional; how it was run: as §3
Trichosporon asahii [35] = assay: Antifungal activity against Trichosporon asahii 1188 after 24 hrs by microdilution broth method; type: functional; conditions: Trichosporon asahii, 1188, 24 h; how it was run: as §3
Trichosporon asahii [36] = assay: Antifungal activity against Trichosporon asahii 1188 after 48 hrs by microdilution broth method; type: functional; conditions: Trichosporon asahii, 1188, 48 h; how it was run: as §3
Aspergillus fumigatus [37] = assay: Antifungal activity against Aspergillus fumigatus 231 after 24 hrs by microdilution broth method; type: functional; conditions: Aspergillus fumigatus, 231, 24 h; how it was run: as §3
Aspergillus fumigatus [38] = assay: Antifungal activity against Aspergillus fumigatus 231 after 48 hrs by microdilution broth method; type: functional; conditions: Aspergillus fumigatus, 231, 48 h; how it was run: as §3
Lichtheimia corymbifera [39] = assay: Antifungal activity against Absidia corymbifera 272 after 24 hrs by microdilution broth method; type: functional; conditions: Lichtheimia corymbifera, 272, 24 h; how it was run: as §3
Lichtheimia corymbifera [40] = assay: Antifungal activity against Absidia corymbifera 272 after 48 hrs by microdilution broth method; type: functional; conditions: Lichtheimia corymbifera, 272, 48 h; how it was run: as §3
[41] = tested on: Trichophyton mentagrophytes; assay: Antifungal activity against Trichophyton mentagrophytes 445 after 24 hrs by microdilution broth method; type: functional; conditions: Trichophyton mentagrophytes, 445, 24 h
[42] = tested on: Trichophyton mentagrophytes; assay: Antifungal activity against Trichophyton mentagrophytes 445 after 48 hrs by microdilution broth method; type: functional; conditions: Trichophyton mentagrophytes, 445, 48 h
HepG2 = assay: Cytotoxicity against human HepG2 cells after 24 hrs […]; type: cell-based; conditions: HepG2, 24 h
[43] = Selectivity index, ratio of CI50 for human HepG2 cells to MIC100 for Mycobacterium tuberculosis H37Rv 331/88

O=C(Nc1ccc(Cl)c(Cl)c1)c1cc([N+](=O)[O-])ccc1O
MIC [1]: 8 µM (≈ 2.62 µg/mL) | MIC [2]: 16 µM (≈ 5.23 µg/mL) | MIC (Mycobacterium avium [3]): 125 µM (≈ 40.9 µg/mL) | MIC (Mycobacterium avium [4]): 125 µM (≈ 40.9 µg/mL) | MIC (Mycobacterium kansasii [5]): 16 µM (≈ 5.23 µg/mL) | MIC (Mycobacterium kansasii [6]): 32 µM (≈ 10.5 µg/mL) | MIC (Mycobacterium kansasii [7]): 32 µM (≈ 10.5 µg/mL) | MIC (Mycobacterium kansasii [8]): 32 µM (≈ 10.5 µg/mL) | MIC (Mycobacterium kansasii [9]): 32 µM (≈ 10.5 µg/mL) | MIC (Mycobacterium kansasii [10]): 32 µM (≈ 10.5 µg/mL) | MIC (Staphylococcus aureus [11]): 31.2 µM (≈ 10.2 µg/mL) | MIC (Staphylococcus aureus [12]): 31.2 µM (≈ 10.2 µg/mL) | MIC (Staphylococcus aureus [13]): 31.2 µM (≈ 10.2 µg/mL) | MIC (Staphylococcus aureus [14]): 31.2 µM (≈ 10.2 µg/mL) | MIC [15]: 62.5 µM (≈ 20.4 µg/mL) | MIC [16]: 62.5 µM (≈ 20.4 µg/mL) | MIC (Enterococcus sp. [17]): 125 µM (≈ 40.9 µg/mL) | MIC (Enterococcus sp. [18]): 125 µM (≈ 40.9 µg/mL) | MIC (Escherichia coli [19]): > 500 µM | MIC (Escherichia coli [20]): > 500 µM | MIC (Klebsiella pneumoniae [21]): > 500 µM | MIC (Klebsiella pneumoniae [22]): > 500 µM | MIC (Klebsiella pneumoniae [23]): > 500 µM | MIC (Klebsiella pneumoniae [24]): > 500 µM | MIC (Pseudomonas aeruginosa [25]): > 500 µM | MIC (Pseudomonas aeruginosa [26]): > 500 µM | MIC (Candida albicans [27]): > 500 µM | MIC (Candida albicans [28]): > 500 µM | MIC (Candida tropicalis [29]): > 500 µM | MIC (Candida tropicalis [30]): > 500 µM | MIC (Pichia kudriavzevii [31]): > 500 µM | MIC (Pichia kudriavzevii [32]): > 500 µM | MIC (Nakaseomyces glabratus [33]): > 500 µM | MIC (Nakaseomyces glabratus [34]): > 500 µM | MIC (Trichosporon asahii [35]): > 500 µM | MIC (Trichosporon asahii [36]): > 500 µM | MIC (Aspergillus fumigatus [37]): > 500 µM | MIC (Aspergillus fumigatus [38]): > 500 µM | MIC (Lichtheimia corymbifera [39]): > 500 µM | MIC (Lichtheimia corymbifera [40]): > 500 µM | MIC [41]: 250 µM (≈ 81.8 µg/mL) | MIC [42]: 250 µM (≈ 81.8 µg/mL) | IC50 (HepG2): 8.9 µM | Selectivity Index [43]: 0.556
